The nature of data set [1]: Toxicity in Wistar rat administered as single dose. In kind it is organism-based. To be noted: in vivo.
Data set [2] deals with L1210. Kind of data set: Antitumor activity against mouse L1210 cells allografted in BDF1 mouse assessed as increase in life span at 50 mg/kg administered 6 times starting 24 hrs post challenge relative to control. In kind it is functional. The following applies: L1210, 24 h. The procedure, abridged: (§1)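 L1210 leukemia cells, 10^6, inoculated ip; dosing started 24 h after inoculation, given daily as an aqueous solution at pH 8.0-8.4. Survival of treated versus control mice was read out as %ILS = (T/C − 1) × 100.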

Data set [3] deals with L1210. Kind of data set: Antitumor activity against mouse L1210 cells allografted in BDF1 mouse assessed as increase in life span at 40 mg/kg administered 10 times starting 24 hrs post challenge relative to control. In kind it is functional. The following applies: L1210, 24 h. The gist of the method:
as §1

Data set [4] deals with W256. The experiment in a line: Antitumor activity against […] cells allografted in rat assessed as tumor growth inhibition at 60 mg/kg administered 14 times starting 7 days post challenge relative to control. The following applies: W256, 7 days, read-out: TGI.
The test system of data set [5] is L1210. Kind of data set: Antitumor activity against mouse L1210 cells allografted in BDF1 mouse assessed as increase in life span at 33 mg/kg administered 6 times starting 24 hrs post challenge relative to control. The following applies: L1210, 24 h. The format is functional. The gist of the method: as §1
Data set [6] relates to W256. Kind of data set: Antitumor activity against […] cells allografted in rat assessed as tumor growth inhibition at 18 mg/kg administered 13 times starting 7 days post challenge relative to control. The following applies: W256, 7 days, read-out: TGI.
Data set [7] has as its system W256. The experiment in a line: Antitumor activity against […] cells allografted in rat assessed as tumor growth inhibition at 100 mg/kg administered 13 times starting 7 days post challenge relative to control. To be noted: W256, 7 days, read-out: TGI.
Data set [8] deals with L1210. Kind of data set: Antitumor activity against mouse L1210 cells allografted in BDF1 mouse assessed as increase in life span at 100 mg/kg administered 8 times starting 24 hrs post challenge relative to control. In kind it is functional. The following applies: L1210, 24 h. The procedure, abridged:
as §1

Data set [9] deals with L1210. Kind of data set: Antitumor activity against mouse L1210 cells allografted in BDF1 mouse assessed as increase in life span at 100 mg/kg administered 6 times starting 24 hrs post challenge relative to control. The format is functional. To be noted: L1210, 24 h. The gist of the method:
as §1

The test system of data set [10] is L1210. Kind of data set: Antitumor activity against mouse L1210 cells allografted in BDF1 mouse assessed as increase in life span at 50 mg/kg administered 8 times starting 24 hrs post challenge relative to control. The format is functional. The following applies: L1210, 24 h. The procedure, abridged: as §1
Data set [11] deals with L1210. The experiment in a line: Antitumor activity against mouse L1210 cells allografted in BDF1 mouse assessed as increase in life span at 100 mg/kg administered 7 times starting 24 hrs post challenge relative to control. In kind it is functional. The following applies: L1210, 24 h. The gist of the method:
as §1

In ChEMBL document CHEMBL3244424, “Potential anticancer agents. 17. Analogues of methotrexate with a tripeptide side chain” (J Med Chem, 1978) one finds LD50, ILS and inhibition in vivo data, which are given here for 9 molecules.

As usually defined, the LD50 is the dose expected to kill half of the subjects tested. The low end stands for greater toxicity, the high end for lower toxicity. What is called ILS is the gain in survival time of treated over control animals, in per cent. Turning to `CC(NC(=O)c1ccc(N(C)Cc2cnc3nc(N)nc(N)c3n2)cc1)C(=O)NC(CCC(=O)O)C(=O)O` (stereo not given), the LD50 in data set [1] is 500 mg/kg. In the data set on L1210 [2], the ILS at 50 mg/kg is 19%.
As for `Nc1nc(N)c2nc(CNc3ccc(C(=O)NCC(=O)NC(CC(=O)O)C(=O)O)cc3)cnc2n1.O` (stereo not given), the LD50 in [1] was determined as 200 mg/kg. In addition, the increase in lifespan (ILS) at 40 mg/kg with L1210 [3] was found to be 69%. Further, in the data set on W256 [4], the inhibition in vivo at 60 mg/kg amounted to 55%.
`Nc1nc(N)c2nc(CNc3ccc(C(=O)NCC(=O)NC(CCC(=O)O)C(=O)O)cc3)cnc2n1.O` (stereo not given) registered a 50% lethal dose (LD50) in [1] of 400 mg/kg. Moreover, in the data set on L1210 [5], the increase in lifespan (ILS) at 33 mg/kg was found to be 14%. In addition, in the data set with W256 [6], the inhibition in vivo at 18 mg/kg was determined as 30%.
Turning to `CN(Cc1cnc2nc(N)nc(N)c2n1)c1ccc(C(=O)NCC(=O)NC(CC(=O)O)C(=O)O)cc1.O` (stereo not given), the LD50 in data set [1] worked out at 500 mg/kg. For the same molecule, the inhibition in vivo at 100 mg/kg with W256 [7] came out at 41%. Moreover, the ILS at 100 mg/kg in the data set with L1210 [8] was 40%.
In turn, `CN(Cc1cnc2nc(N)nc(N)c2n1)c1ccc(C(=O)NCC(=O)NC(CCC(=O)O)C(=O)O)cc1.O` (stereo not given) showed a 50% lethal dose (LD50) in data set [1] of 830 mg/kg. Further, in the data set on L1210 [8], the ILS at 100 mg/kg is 0%.
Consider `CN(CC(=O)NC(CCC(=O)O)C(=O)O)C(=O)c1ccc(N(C)Cc2cnc3nc(N)nc(N)c3n2)cc1.O` (stereo not given), for which the LD50 in data set [1] was found to be 1000 mg/kg. Further, in the data set on L1210 [9], the ILS at 100 mg/kg was determined as 0%.
As for `CC(C)C[C@H](NC(=O)c1ccc(N(C)Cc2cnc3nc(N)nc(N)c3n2)cc1)C(=O)NC(CCC(=O)O)C(=O)O` (stereo not given in full), the LD50 in data set [1] stood at 500 mg/kg. In addition, in the data set on L1210 [10], the increase in lifespan (ILS) at 50 mg/kg stood at 0%.
`CN(Cc1cnc2nc(N)nc(N)c2n1)c1ccc(C(=O)N[C@@H](Cc2ccccc2)C(=O)NC(CC(=O)O)C(=O)O)cc1.O` (stereo not given in full) showed an LD50 in data set [1] of 1000 mg/kg. In the data set on L1210 [11], the increase in life span (ILS) at 100 mg/kg is 0%.
`CN(Cc1cnc2nc(N)nc(N)c2n1)c1ccc(C(=O)N[C@@H](Cc2ccccc2)C(=O)NC(CCC(=O)O)C(=O)O)cc1.O` (stereo not given in full) registered a median lethal dose (LD50) in [1] of 500 mg/kg.
